Laboratory results as given in ChEMBL document CHEMBL1149143, “Synthesis, antimalarial activity, and molecular modeling of new pyrrolo[1,2-a]quinoxalines, bispyrrolo[1,2-a]quinoxalines, bispyrido[3,2-e]pyrrolo[1,2-a]pyrazines, and bispyrrolo[1,2-a]thieno[3,2-e]pyrazines” (J Med Chem, 2004).

Tests used:
Plasmodium falciparum [1] = test: In vitro antimalarial activity against Plasmodium falciparum FcB1; type: functional, organism-based
Method in brief: (§1)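 P. falciparum kept on human erythrocytes; CQ-sensitive Thai and CQ-resistant FcB1 and K1 strains. Drugs diluted serially in culture medium, added to asynchronous cultures (1% parasitemia, 1% hematocrit) for 24 h at 37 °C, then 0.5 μCi [³H]hypoxanthine per well for 24 h more. Uptake compared with drug-free controls; IC50 from concentration–response curve, mean ± SD of independent experiments. DMSO ≤0.1%.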

L6 [2] = test: In vitro cytotoxicity against mammalian L6 cells was determined; type: functional, cell-based; conditions: Rattus norvegicus
Method in brief: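 L6 cells, 10⁴ per well, exposed to a range of inhibitor concentrations for up to 5 days. Proliferation read by XTT colorimetric assay; inhibition relative to DMSO-treated controls; IC50 reported.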

Plasmodium falciparum [3] = test: In vitro antimalarial activity against Plasmodium falciparum K1; type: functional, organism-based; method in brief: as §1
[4] = Food vacuolar accumulation ratio was determined; type: functional
Method in brief: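 Calculated, not measured: VAR from the compound's pKa values, assuming vacuolar pH 5.0 and external pH 7.4.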

L6 [5] = test: Selectivity IC50 index against Plasmodium falciparum K1 compared to L6 cells; type: functional
[6] = Lipophilicity at pH 5; type: physicochemical; conditions: buffer, read-out: Log D5.0
Method in brief: (§2)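 Octanol/buffer shake partition: phosphate buffer pH 7.4 or acetate buffer pH 5.0, phases mutually presaturated; compound at 50–250 μg/mL in buffer. Aqueous phase shaken with octanol 30 min, centrifuged 3000 rpm 10 min. Aqueous peak areas before and after partitioning by reversed-phase C8 HPLC (acetonitrile–acetate pH 4, 80:20; 60 °C; UV 254 nm).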

Plasmodium falciparum [7] = test: Resistance index as ratio of IC50 for Plasmodium falciparum FcB1 and Thai strains; type: functional
Plasmodium falciparum [8] = test: In vitro antimalarial activity against Thai strain of Plasmodium falciparum; type: functional, organism-based; method in brief: as §1
[9] = Lipophilicity at pH 7.4; type: physicochemical; conditions: buffer, read-out: Log D7.4; method in brief: as §2
Plasmodium falciparum [10] = test: Resistance index as IC50 for Plasmodium falciparum K1 and Thai strains; type: functional

SMILES	IC50 (Plasmodium falciparum [1]) [nM]	IC50 (L6 [2]) [nM]	IC50 (Plasmodium falciparum [3]) [nM]	Ratio [4]	Ratio (L6 [5])	logD [6]	Ratio (Plasmodium falciparum [7])	IC50 (Plasmodium falciparum [8]) [nM]	logD [9]	Ratio (Plasmodium falciparum [10])
COc1ccc2nc(NCCCN(C)CCCNc3nc4ccc(OC)cc4n4cccc34)c3cccn3c2c1	320	3790	200	42100	19.2	0.41	2.7	120	3.41	1.7
CCN(CC)CCCC(C)Nc1nc2ccc(Cl)cc2n2cccc12 (stereo not given)	4790	17300	3060		5.6		2.5	1940		1.6
COc1ccc2c(c1)nc(NCCCN(C)CCCNc1nc3cc(OC)ccc3n3cccc13)c1cccn12	110	5740	50	105000	106.3	0.93	2.2	50	3.55	1
CN(CCCNc1nc2ccc(Cl)cc2n2cccc12)CCCNc1nc2ccc(Cl)cc2n2cccc12	1010	4950	700	1800	7.1	3.5	2.5	400	4.44	1.8
COc1ccc2nc(NCCCNCCCNc3nc4ccc(OC)cc4n4cccc34)c3cccn3c2c1	300	3620	330	41700	11	0.93	2.1	140	2.58	2.4
COc1ccc2c(c1)nc(NCCCNCCCNc1nc3cc(OC)ccc3n3cccc13)c1cccn12	190	2980	110	104000	26.6	0.8	4.7	40	2.76	2.7
COc1ccc2c(c1)nc(NCCCN1CCN(CCCNc3nc4cc(OC)ccc4n4c(Cl)ccc34)CC1)c1ccc(Cl)n12	720	3070	330	900	9.3	4.17	2.9	250	5.74	1.32
c1cc2c(NCCCN3CCN(CCCNc4nc5ccsc5n5cccc45)CC3)nc3ccsc3n2c1	930									
COc1ccc2nc(NCCCN3CCN(CCCNc4nc5ccc(OC)cc5n5cccc45)CC3)c3cccn3c2c1	130	4060	80	72500	52.7	1.88	3.2	40	4.67	2
c1ccc2c(c1)nc(NCCCN1CCN(CCCNc3nc4ccccc4n4cccc34)CC1)c1cccn12	290	5040	370	409000	13.6	1.31	3.6	80	2.52	4.6
CCN(CC)CCCC(C)Nc1nc2ccccc2n2cccc12 (stereo not given)	4970	> 20000	4340		>4.6		1.7	2950		1.5
Clc1ccc2nc(NCCCNCCCNc3nc4ccc(Cl)cc4n4cccc34)c3cccn3c2c1	1140	4810	790	1600	6.1	3.16	2.4	470	5.06	1.7
CN(CCCNc1nc2ccccc2n2cccc12)CCCNc1nc2ccccc2n2cccc12	480	6200	280	226000	22.1	1.56	4	120	4.12	2.3
Clc1ccc2nc(NCCCN3CCN(CCCNc4nc5ccc(Cl)cc5n5cccc45)CC3)c3cccn3c2c1	640	4010	480	2100	8.2	3.43	2.3	280	4.92	1.7
COc1ccc2nc(NCCCN3CCN(CCCNc4nc5ccc(OC)nc5n5cccc45)CC3)c3cccn3c2n1	600			33000		3.97			4.73	
CCN(CC)CCCC(C)Nc1nc2cc(OC)ccc2n2cccc12 (stereo not given)	2470	> 20000	1780		>11.2		3	830		2.1
COc1ccc2c(c1)nc(NCCCN1CCN(CCCNc3nc4cc(OC)ccc4n4cccc34)CC1)c1cccn12	130	1320	80	187000	17.4	2.15	4.3	30	3.72	2.7
c1cnc2c(c1)nc(NCCCN1CCN(CCCNc3nc4cccnc4n4cccc34)CC1)c1cccn12	1090			100		2.22			5.05	
